Measured values: ChEMBL document CHEMBL1134407, “Novel seco cyclopropa[c]pyrrolo[3,2-e]indole bisalkylators bearing a 3,3'-arylenebisacryloyl group as a linker” (J Med Chem, 2001)
≈ marks a conversion by molar mass, not a printed value.

Experiments:
[1] = test system: HeLa; assay: Inhibitory activity against HeLaS3 human uterine cervix carcinoma cells; type: functional, cell-based
Summary of the method: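 HeLaS3 human uterine cervix carcinoma cells were exposed to the drug. The value is the drug concentration that inhibits cell growth by 50%.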

[2] = species: Mus musculus; assay: Percentage tumor growth inhibition as compared with the untreated group; type: functional; parameters: concentration or dose not given beside the values
[3] = species: Mus musculus; assay: Percentage change in body weight; type: functional
[4] = species: Mus musculus; assay: Ratio between maximum dose within 10% body weight loss to tumor growth inhibition; type: functional
[5] = test system: SBC-3; assay: Cytotoxicity against human cancer cell lines SBC-3 of lung; type: functional, cell-based
[6] = test system: ZR-75-1; assay: Cytotoxicity against human cancer cell lines ZR-75-1 of breast.; type: functional, cell-based
[7] = test system: PC-3; assay: Cytotoxicity against human cancer cell lines PC-3 of lung; type: functional, cell-based
[8] = test system: Homo sapiens; assay: Antitumor activity against human colon CX-1 tumor Xenografts in Athymic mice at a dose of 3.91 micro g/kg; type: functional
Summary of the method: (§1)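 Athymic mice carried implanted human colon CX-1 tumor xenografts. Each line gives the dose in μg/kg. Read-out is percentage tumor growth inhibition relative to the untreated group.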

[9] = test system: Homo sapiens; assay: Antitumor activity against human colon CX-1 tumor Xenografts in Athymic mice at a dose of 7.81 micro g/kg; type: functional
Summary of the method: (§2)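 Athymic mice bearing human colon CX-1 tumour xenografts. Dose given in µg/kg. Read-out is percent tumour growth inhibition (TGI) relative to the untreated group.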

[10] = test system: KATO III stomach cancer cell line; assay: Cytotoxicity against human cancer cell lines KATO III (gastric); type: functional, cell-based
[11] = test system: A2780; assay: Cytotoxicity against human cancer cell lines A2780 (ovarian); type: functional, cell-based
[12] = test system: DLD-1; assay: Cytotoxicity against human cancer cell lines DLD-1 of colon.; type: functional, cell-based
[13] = Cytotoxicity against human cancer cell lines SBC-3 /ADR of lung (adriamycin resistant); type: functional, cell-based
[14] = test system: Homo sapiens; assay: Antitumor activity against human colon CX-1 tumor Xenografts in Athymic mice at a dose of 15.6 micro g/kg; type: functional; summary of the method: as §2
[15] = test system: Homo sapiens; assay: Antitumor activity against human colon CX-1 tumor Xenografts in Athymic mice at a dose of 9180 micro g/kg; type: functional; summary of the method: as §1
[16] = Homo sapiens, HeLa, read-out: IC50

SMILES | IC50 [1, 16] | Inhibition [2] | Body weight change [3] | Ratio [4] | also measured
COC(=O)c1c(C(F)(F)F)[nH]c2c(O)cc3c(c12)[C@H](CCl)CN3C(=O)/C=C/c1cccc(-c2ccc(-c3cccc(/C=C/C(=O)N4C[C@@H](CCl)c5c4cc(O)c4[nH]c(C(F)(F)F)c(C(=O)OC)c54)c3)cc2)c1 | > 100 ng/mL |  |  |  | 
COC(=O)c1c(C(F)(F)F)[nH]c2c(O)cc3c(c12)[C@H](CCl)CN3C(=O)/C=C/c1ccc(-c2ccc(-c3ccc(/C=C/C(=O)N4C[C@@H](CCl)c5c4cc(O)c4[nH]c(C(F)(F)F)c(C(=O)OC)c54)cc3)cc2)cc1 | 48.3 ng/mL (≈ 46.8 nM) | 84% | -11% |  | 
COC(=O)c1c(C(F)(F)F)[nH]c2c(O)cc3c(c12)[C@H](CCl)CN3C(=O)/C=C/c1cccc(/C=C/C(=O)N2C[C@@H](CCl)c3c2cc(O)c2[nH]c(C(F)(F)F)c(C(=O)OC)c32)c1 | 54.6 ng/mL (≈ 62.1 nM) | 91% | -5% |  | 
COC(=O)c1c(C(F)(F)F)[nH]c2c(O)cc3c(c12)[C@H](CCl)CN3C(=O)/C=C/c1ccc(/C=C/C(=O)N2C[C@@H](CCl)c3c2cc(O)c2[nH]c(C(F)(F)F)c(C(=O)OC)c32)c2ccccc12 | 0.011 ng/mL (≈ 0.0118 nM) | 85% | 3% | 7.4 | 
COC(=O)c1c(C(F)(F)F)[nH]c2c(O)cc3c(c12)[C@H](CCl)CN3C(=O)/C=C/c1c2ccccc2c(/C=C/C(=O)N2C[C@@H](CCl)c3c2cc(O)c2[nH]c(C(F)(F)F)c(C(=O)OC)c32)c2ccccc12 | 1.51 ng/mL (≈ 1.54 nM) | 75% | -18% |  | 
CCc1c(/C=C/C(=O)N2C[C@@H](CCl)c3c2cc(O)c2[nH]c(C(F)(F)F)c(C(=O)OC)c32)ccc(/C=C/C(=O)N2C[C@@H](CCl)c3c2cc(O)c2[nH]c(C(F)(F)F)c(C(=O)OC)c32)c1CC |  |  |  |  | IC50 ([1]; hela): 0.00138 ng/mL (≈ 0.00147 nM)
COC(=O)c1c(C(F)(F)F)[nH]c2c(O)cc3c(c12)[C@H](CCl)CN3C(=O)/C=C/c1ccc(/C=C/C(=O)N2C[C@@H](CCl)c3c2cc(O)c2[nH]c(C(F)(F)F)c(C(=O)OC)c32)c2c1OCCO2 |  | 91% | 3% | 9 | IC50 ([1]; hela): 0.00276 ng/mL (≈ 0.00294 nM)
COC(=O)c1c(C(F)(F)F)[nH]c2c(O)cc3c(c12)[C@H](CCl)CN3C(=O)/C=C/c1ccc(/C=C/C(=O)N2C[C@@H](CCl)c3c2cc(O)c2[nH]c(C(F)(F)F)c(C(=O)OC)c32)c(OC)c1OC |  | 89% | -1% | 4.6 | IC50 ([1]; hela): 0.00158 ng/mL (≈ 0.00168 nM)
COC(=O)c1c(C(F)(F)F)[nH]c2c(O)cc3c(c12)[C@H](CCl)CN3C(=O)/C=C/c1ccc(-c2ccc(/C=C/C(=O)N3C[C@@H](CCl)c4c3cc(O)c3[nH]c(C(F)(F)F)c(C(=O)OC)c43)cc2)cc1 | 0.141 ng/mL (≈ 0.148 nM) | 83% | 4% | 3.7 | 
COC(=O)c1c(C(F)(F)F)[nH]c2c(O)cc3c(c12)[C@H](CCl)CN3C(=O)/C=C/c1ccc(/C=C/C(=O)N2C[C@@H](CCl)c3c2cc(O)c2[nH]c(C(F)(F)F)c(C(=O)OC)c32)cc1 |  | 89% | -5% | 30.7 | IC50 ([5]; sbc-3): 0.00122 ng/mL (≈ 0.00139 nM); IC50 ([6]; zr-75-1): 0.00463 ng/mL (≈ 0.00526 nM); IC50 [7]: 0.148 ng/mL (≈ 0.168 nM); Inhibition [8]: 77%; Inhibition [9]: 83%; IC50 [10]: 0.816 ng/mL (≈ 0.928 nM); IC50 ([1]; hela): 0.00274 ng/mL (≈ 0.00312 nM); IC50 ([11]; a2780): 0.000397 ng/mL (≈ 0.000451 nM); IC50 [12]: 0.0149 ng/mL (≈ 0.0169 nM); IC50 [13]: 0.00349 ng/mL (≈ 0.00397 nM)
COC(=O)c1c(C(F)(F)F)[nH]c2c(O)cc3c(c12)[C@H](CCl)CN3C(=O)/C=C/c1ccc(/C=C/C(=O)N2C[C@@H](CCl)c3c2cc(O)c2[nH]c(C(F)(F)F)c(C(=O)OC)c32)c2c(OC)ccc(OC)c12 | 0.00934 ng/mL (≈ 0.00944 nM) |  |  |  | 
COC(=O)c1c(C(F)(F)F)[nH]c2c(O)cc3c(c12)[C@H](CCl)CN3C(=O)/C=C/c1cc(OC)c(/C=C/C(=O)N2C[C@@H](CCl)c3c2cc(O)c2[nH]c(C(F)(F)F)c(C(=O)OC)c32)cc1OC | 9.71 ng/mL (≈ 10.3 nM) | 81% | 3% | >6.5 | 
COC(=O)c1c(C(F)(F)F)[nH]c2c(O)cc3c(c12)[C@H](CCl)CN3C(=O)/C=C/c1ccc(-c2ccc(/C=C/C(=O)N3C[C@@H](CCl)c4c3cc(O)c3[nH]c(C(F)(F)F)c(C(=O)OC)c43)cn2)nc1 | 0.0198 ng/mL (≈ 0.0207 nM) | 88% | 4% | 3.6 | 
COC(=O)c1c(C(F)(F)F)[nH]c2c(O)cc3c(c12)[C@H](CCl)CN3C(=O)/C=C/c1ccc(/C=C/C(=O)N2C[C@@H](CCl)c3c2cc(O)c2[nH]c(C(F)(F)F)c(C(=O)OC)c32)c2cc3ccccc3cc12 | 3.25 ng/mL (≈ 3.32 nM) | 82% | -6% | 3.5 | 
COC(=O)c1c(C(F)(F)F)[nH]c2c(O)cc3c(c12)[C@H](CCl)CN3C(=O)/C=C/c1ccccc1/C=C/C(=O)N1C[C@@H](CCl)c2c1cc(O)c1[nH]c(C(F)(F)F)c(C(=O)OC)c21 | 87.6 ng/mL (≈ 99.6 nM) | 70% | -6% |  | 
COC(=O)c1c(C(F)(F)F)[nH]c2c(O)cc3c(c12)[C@H](CCl)CN3C(=O)c1cc2cc(-c3ccc4[nH]c(C(=O)N5C[C@@H](CCl)c6c5cc(O)c5[nH]c(C(F)(F)F)c(C(=O)OC)c65)cc4c3)ccc2[nH]1 |  | 84% | 1% | 3.3 | IC50 ([1]; hela): 0.0049 ng/mL (≈ 0.00499 nM)
COC(=O)c1c(C(F)(F)F)[nH]c2c(O)cc3c(c12)[C@H](CCl)CN3C(=O)/C=C/c1ccc(/C=C/C(=O)N2C[C@@H](CCl)c3c2cc(O)c2[nH]c(C(F)(F)F)c(C(=O)OC)c32)c2c1C(=O)c1ccccc1C2=O | 0.523 ng/mL (≈ 0.518 nM) | 84% | -4% | 6.6 | 
COC(=O)c1c(C(F)(F)F)[nH]c2c(O)cc3c(c12)[C@H](CCl)CN3C(=O)/C=C/c1ccc(/C=C/C(=O)N2C[C@@H](CCl)c3c2cc(O)c2[nH]c(C(F)(F)F)c(C(=O)OC)c32)c2c1OCO2 | 0.00595 ng/mL (≈ 0.00644 nM) | 90% | -2% | 13.3 | 
Cc1c[nH]c2c(O)cc3c(c12)[C@H](CCl)CN3C(=O)c1cc2cc(NC(=O)Nc3ccc4[nH]c(C(=O)N5C[C@@H](CCl)c6c5cc(O)c5[nH]cc(C)c65)cc4c3)ccc2[nH]1 [BIZELESIN] |  | 90% | -3% | 8.4 | Inhibition [9]: 53%; Inhibition [14]: 56%
COc1cccc2c1C(=O)c1c(O)c3c(c(O)c1C2=O)C[C@@](O)(C(=O)CO)C[C@@H]3O[C@H]1C[C@H](N)[C@H](O)[C@H](C)O1 [DOXORUBICIN] |  |  |  |  | IC50 ([5]; Homo sapiens, SBC-3, read-out: IC50): 11.2 ng/mL (≈ 20.6 nM); IC50 ([6]; Homo sapiens, ZR-75-1, read-out: IC50): 6.39 ng/mL (≈ 11.8 nM); IC50 [10]: 905 ng/mL (≈ 1670 nM); IC50 ([11]; Homo sapiens, A2780, read-out: IC50): 12.1 ng/mL (≈ 22.3 nM); IC50 [12]: 136 ng/mL (≈ 250 nM); IC50 [13]: 129 ng/mL (≈ 237 nM)
CO[C@@]12[C@H](COC(N)=O)C3=C(C(=O)C(C)=C(N)C3=O)N1C[C@@H]1N[C@@H]12 [MITOMYCIN] |  |  |  |  | Inhibition [15]: 65%
